ChEMBL document CHEMBL3352199, “Biological evaluation of halogenated thiazolo[3,2-a]pyrimidin-3-one carboxylic acid derivatives targeting the YycG histidine kinase” (Eur J Med Chem, 2014)
Values after ≈ are worked out from the molar mass of the structure shown. Active and inactive are the calls of the source.

Key:
[1] = system: Staphylococcus epidermidis; test: Antimicrobial activity against Staphylococcus epidermidis ATCC 35984 after 12 to 16 hrs by broth micro-dilution method; type: functional
Procedure, shortened: (§1)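 Broth micro-dilution in tubes per CLSI. Serial twofold dilutions in Mueller-Hinton broth, top final concentration 200. The inoculum was 6 h cultures adjusted to 0.5 McFarland. Incubated 37 °C 12–16 h. MIC is the lowest concentration with no visible growth by eye. Growth control (no drug) and sterility control (uninoculated broth) were included.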

[2] = system: Staphylococcus epidermidis; test: Antimicrobial activity against Staphylococcus epidermidis ATCC 12228 after 12 to 16 hrs by broth micro-dilution method; type: functional; procedure, shortened: as §1
Escherichia coli = test: Antimicrobial activity against Escherichia coli ATCC 25922 after 12 to 16 hrs by broth micro-dilution method; type: functional; procedure, shortened: as §1
Shigella flexneri = test: Antimicrobial activity against Shigella flexneri 301 after 12 to 16 hrs by broth micro-dilution method; type: functional; procedure, shortened: as §1
[3] = system: Staphylococcus epidermidis; test: Antibiofilm activity against Staphylococcus epidermidis ATCC 35984 at 50 uM after 18 hrs by crystal violet staining method; type: functional, organism-based
Procedure, shortened: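 S. epidermidis ATCC35984 suspension seeded in microtiter wells, 37 °C 6 h to form young biofilm. PBS-washed ×4, then fresh TSB with graded compound dilutions, 37 °C 18 h. Washed, methanol-fixed 15 min, air-dried, crystal violet stained, OD570 read. Cut-off ODc = mean OD570 of negative control + 3×SD (0.28); triplicate.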

[4] = Hemolytic activity in human erythrocytes at 100 uM after 1 hr by spectrophotometry; type: ADME, cell-based; conditions: erythrocyte, 50 µM, in the assay text read “50 uM” for “100 uM”
Procedure, shortened: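 Healthy human erythrocytes exposed to compounds. After incubation, centrifuged at 350 × g for 10 min, and hemolysis read as supernatant absorbance at 570 nm. DMSO (0.1%) served as negative control and Triton X-100 (1%) as positive control.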

Staphylococcus aureus = test: Antimicrobial activity against Staphylococcus aureus ATCC 25923 after 12 to 16 hrs by broth micro-dilution method; type: functional; procedure, shortened: as §1
[5] = Inhibition of recombinant YycG kinase HK domain autophosphorylation activity (unknown origin) expressed in Escherichia coli BL21 (DE3) preincubated for 30 mins by ATP-Luminescence assay
Procedure, shortened: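 YycG HATPase_c + HisKA domains, expressed in E. coli BL21(DE3), purified on Ni-NTA. Protein at 0.13 mmol/L pre-incubated with serial compound dilutions in 40 mmol/L Tris pH 8.0, 20 mmol/L MgCl₂, 0.1 mg/mL BSA, 25 °C 30 min. ATP 4 mmol/L added, 30 min at 25 °C. Remaining ATP measured by Kinase-Glo luminescence. IC50 fitted from phosphorylation-inhibition rates.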

SMILES	MIC [1] [µM]	MIC [2] [µM]	MIC (Escherichia coli) [µM]	MIC (Shigella flexneri) [µM]	Activity [3]	Activity [4]	MIC (Staphylococcus aureus) [µM]	IC50 [5] [µM]
CCOC(=O)C1=C(c2ccccc2)N=c2s/c(=C\c3ccc(-c4ccc(C(=O)O)cc4)o3)c(=O)n2C1c1ccc(OC)cc1 (configuration not stated)	6.25 (≈ 3.79 µg/mL)	6.25 (≈ 3.79 µg/mL)	> 200	> 200	inactive	Non-toxic		
CCOC(=O)C1=C(c2ccccc2)N=c2s/c(=C\c3ccc(-c4ccc(C(=O)O)cc4)o3)c(=O)n2C1c1ccc(F)cc1 (configuration not stated)	6.25 (≈ 3.72 µg/mL)	6.25 (≈ 3.72 µg/mL)	> 200	> 200	Active	Non-toxic	6.25 (≈ 3.72 µg/mL)	
CCOC(=O)C1=C(c2ccccc2)N=c2s/c(=C\c3ccc(-c4cccc(C(=O)O)c4)o3)c(=O)n2C1c1ccc([N+](=O)[O-])cc1 (configuration not stated)	1.56 (≈ 0.97 µg/mL)	3.12 (≈ 1.94 µg/mL)	> 200	> 200	inactive	Non-toxic	25 (≈ 15.5 µg/mL)	
CCOC(=O)C1=C(c2ccccc2)N=c2s/c(=C\c3ccc(-c4cccc(C(=O)O)c4)o3)c(=O)n2C1c1ccc(O)cc1 (configuration not stated)	50 (≈ 29.6 µg/mL)	50 (≈ 29.6 µg/mL)	> 200	> 200	inactive	Non-toxic		
Cc1nnc(SCC2=C(C(=O)O)N3C(=O)[C@@H](NC(=O)Cn4cnnn4)[C@H]3SC2)s1 [CEFAZOLIN]	17.6 (≈ 8 µg/mL)	17.6 (≈ 8 µg/mL)					17.6 (≈ 8 µg/mL)	
CCOC(=O)C1=C(c2ccccc2)N=c2s/c(=C\c3ccc(OCC(=O)O)c(OC)c3)c(=O)n2C1c1ccc(Cl)cc1 (configuration not stated)	200 (≈ 121 µg/mL)	200 (≈ 121 µg/mL)	> 200	> 200	inactive			
CCOC(=O)C1=C(c2ccccc2)N=c2s/c(=C\c3ccc(-c4cccc(C(=O)O)c4)o3)c(=O)n2C1c1ccc(F)cc1 (configuration not stated)	6.25 (≈ 3.72 µg/mL)	3.12 (≈ 1.86 µg/mL)	> 200	> 200	Active	Non-toxic	6.25 (≈ 3.72 µg/mL)	
O=C(O)c1cccc(-c2ccc(/C=c3\sc4n(c3=O)C(c3ccc(Cl)cc3)C=C(c3ccccc3)N=4)o2)c1 (configuration not stated)	1.56 (≈ 0.841 µg/mL)	6.25 (≈ 3.37 µg/mL)	> 200	> 200	Active	Non-toxic	3.12 (≈ 1.68 µg/mL)	55.6
COc1ccc(C2C=C(c3ccccc3)N=c3s/c(=C\c4ccc(-c5cccc(C(=O)O)c5)o4)c(=O)n32)cc1 (configuration not stated)	1.56 (≈ 0.834 µg/mL)	6.25 (≈ 3.34 µg/mL)	> 200	> 200	inactive	Non-toxic	6.25 (≈ 3.34 µg/mL)	49.9
O=C(O)c1cccc(-c2ccc(/C=c3\sc4n(c3=O)C(c3ccc(F)cc3)C=C(c3ccccc3)N=4)o2)c1 (configuration not stated)	6.25 (≈ 3.27 µg/mL)	3.12 (≈ 1.63 µg/mL)	> 200	> 200	Active	Non-toxic	6.25 (≈ 3.27 µg/mL)	
CCOC(=O)C1=C(C)N=c2s/c(=C\c3ccc(OCC(=O)O)cc3)c(=O)n2C1c1ccc(Cl)cc1 (configuration not stated)	200 (≈ 103 µg/mL)	200 (≈ 103 µg/mL)	> 200	> 200	inactive	Non-toxic		
CCOC(=O)C1=C(C)N=c2s/c(=C\c3ccc(OCC(=O)O)c(OC)c3)c(=O)n2C1c1ccc(OC)cc1 (configuration not stated)	50 (≈ 26.9 µg/mL)	50 (≈ 26.9 µg/mL)	> 200	> 200	inactive			
CCOC(=O)C1=C(c2ccccc2)N=c2s/c(=C\c3ccc(-c4cccc(C(=O)O)c4)o3)c(=O)n2C1c1ccccc1 (configuration not stated)	200 (≈ 115 µg/mL)	200 (≈ 115 µg/mL)	> 200	> 200	inactive	Non-toxic		
CCOC(=O)C1=C(C)N=c2s/c(=C\c3ccc(OCC(=O)O)cc3)c(=O)n2C1c1ccc(OC)cc1 (configuration not stated)	50 (≈ 25.4 µg/mL)	50 (≈ 25.4 µg/mL)	> 200	> 200	inactive	Non-toxic		
CCOC(=O)C1=C(c2ccccc2)N=c2s/c(=C\c3ccc(-c4cccc(C(=O)O)c4)o3)c(=O)n2C1c1ccc(OC)cc1 (configuration not stated)	3.12 (≈ 1.9 µg/mL)	3.12 (≈ 1.9 µg/mL)	> 200	> 200	Active	Non-toxic		
CCOC(=O)C1=C(c2ccccc2)N=c2s/c(=C\c3ccc(-c4cccc(C(=O)O)c4)o3)c(=O)n2C1c1ccc2c(c1)OCO2 (configuration not stated)	6.25 (≈ 3.88 µg/mL)	6.25 (≈ 3.88 µg/mL)	> 200	> 200	Active	Non-toxic	6.25 (≈ 3.88 µg/mL)	14
CCOC(=O)C1=C(c2ccccc2)N=c2s/c(=C\c3ccc(-c4cccc(C(=O)O)c4)o3)c(=O)n2C1c1ccc(Cl)cc1 (configuration not stated)	1.56 (≈ 0.953 µg/mL)	3.12 (≈ 1.91 µg/mL)	> 200	> 200	Active	Non-toxic	6.25 (≈ 3.82 µg/mL)	12.7
CCOC(=O)C1=C(C)N=c2s/c(=C\c3ccc(-c4cccc(C(=O)O)c4)o3)c(=O)n2C1c1ccc(OC)cc1 (configuration not stated)	6.25 (≈ 3.4 µg/mL)		> 200	> 200	inactive	Non-toxic		
CCOC(=O)C1=C(c2ccccc2)N=c2s/c(=C\c3ccc(-c4ccc(C(=O)O)cc4)o3)c(=O)n2C1c1ccc(Cl)cc1 (configuration not stated)	6.25 (≈ 3.82 µg/mL)	3.12 (≈ 1.91 µg/mL)	> 200	> 200	Active	Non-toxic	6.25 (≈ 3.82 µg/mL)	
CCOC(=O)C1=C(c2ccccc2)N=c2s/c(=C\c3ccc(OCC(=O)O)cc3)c(=O)n2C1c1ccc(Cl)cc1 (configuration not stated)	3.12 (≈ 1.8 µg/mL)	3.12 (≈ 1.8 µg/mL)	> 200	> 200	inactive	Non-toxic		
